≈ marks a conversion by molar mass, not a printed value. Calls of active or inactive are those of the source. The rule behind the calls is not given here.
Columns and labels:
RAW264.7 [1] = assay: Antiinflammatory activity in mouse RAW264.7 cells assessed as inhibition of LPS-induced NO production at 20 uM administered 1 hr before LPS challenge measured after 24 hrs by Griess method; type: functional, cell-based
RAW264.7 [2] = assay: Antiinflammatory activity in mouse RAW264.7 cells assessed as inhibition of LPS-induced NO production at 5 uM administered 1 hr before LPS challenge measured after 24 hrs by Griess method; type: functional, cell-based
Mus musculus [3] = assay: Antiinflammatory activity in ICR mouse assessed as decrease in carrageenan-induced MDA level at 8 mg/kg, ip measured after 5 hrs; type: functional, organism-based; design: dose 8 mg/kg
Outline: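 Male ICR mice (n = 6 per group) were dosed 30 min before intraplantar carrageenan. MDA in the edematous paw tissue was determined at the 5th hr after carrageenan.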

Mus musculus [4] = assay: Antioxidant activity in carrageenan-stimulated ICR mouse assessed as increase in SOD activity at 2 mg/kg, ip measured after 5 hrs; type: functional; conditions: route intraperitoneal
Outline: (§1)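 Male ICR mice (n = 6 per group) received the drug 30 min before intraplantar carrageenan, and paw tissue was taken at the 5th hr. Total SOD was measured by inhibition of cytochrome c reduction, CAT by Aebi's method, and cytosolic GPx by Paglia–Valentine. Activities are in U/mg protein, given as mean ± SEM.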

RAW264.7 [5] = assay: Antiinflammatory activity in mouse RAW264.7 cells assessed as inhibition of LPS-induced PGE2 production at 10 uM administered 1 hr before LPS challenge measured after 24 hrs by ELISA
Mus musculus [6] = assay: Antiinflammatory activity in carrageenan-stimulated ICR mouse assessed as decrease in neutrophil number at 8 mg/kg, ip measured after 5 hrs; type: functional, organism-based; design: dose 8 mg/kg
Outline: (§2)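 Male ICR mice were dosed 30 min before intraplantar carrageenan, and paw biopsies were taken 5 h later. Tissue was fixed in Dietric solution for 1 week at room temperature, dehydrated in graded ethanol and paraffin-embedded. 7-thickness sections were stained with hematoxylin–eosin or Van Gieson and examined by light microscopy.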

Mus musculus [7] = assay: Antiinflammatory activity in carrageenan-stimulated ICR mouse assessed as decrease in cellular infiltration to intercellular spaces at 8 mg/kg, ip measured after 5 hrs; type: functional, organism-based; design: dose 8 mg/kg; outline: as §2
RAW264.7 [8] = assay: Antiinflammatory activity in mouse RAW264.7 cells assessed as inhibition of LPS-induced NO production at 10 uM administered 1 hr before LPS challenge measured after 24 hrs by Griess method; type: functional, cell-based
Mus musculus [9] = assay: Antiinflammatory activity in ICR mouse assessed as decrease in carrageenan-induced serum TNFalpha level at 2 mg/kg, ip; type: functional, organism-based; design: dose 2 mg/kg
Outline: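 Male ICR mice (18–25 g, n = 6 per group). Carrageenan was injected intraplantar into the paw, with drug given 30 min beforehand. Serum was collected at the 5th hr. Nitrite was measured colorimetrically by Griess reaction, and TNF-α by commercial ELISA. Data are mean ± SEM.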

RAW264.7 [10] = assay: Down regulation of iNOS protein expression in LPS-stimulated mouse RAW264.7 cells at 20 uM after 24 hrs by Western blot analysis; type: functional
Outline: (§3)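 RAW 264.7 cells were pretreated with test agent for 1 h, then stimulated with 100 ng/mL LPS for 24 h. Lysates were made in RIPA buffer and 30 µg protein resolved by SDS-PAGE, blotted to PVDF and blocked with 1% BSA. Primary antibody ran overnight at 4 °C, HRP secondary 1 h at 37 °C. Detection was by ECL, with band intensity expressed relative to control.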

Mus musculus [11] = assay: Antiinflammatory activity in carrageenan-stimulated ICR mouse assessed as decrease in number of inflammatory cells at 8 mg/kg, ip measured after 5 hrs; type: functional, organism-based; design: dose 8 mg/kg; outline: as §2
Mus musculus [12] = assay: Antiinflammatory activity in ICR mouse assessed as decrease in carrageenan-induced inflammatory response at 8 mg/kg, ip measured after 5 hrs; type: functional, organism-based; design: dose 8 mg/kg; outline: as §2
RAW264.7 [13] = assay: Antiinflammatory activity in mouse RAW264.7 cells assessed as inhibition of LPS-induced TNFalpha production administered 1 hr before LPS challenge measured after 24 hrs by ELISA
[14] = Antiinflammatory activity in human neutrophils assessed as inhibition of fMLP/CB-induced elastase release; type: functional, cell-based; conditions: Neutrophil
RAW264.7 [15] = assay: Down regulation of COX-2 protein expression in LPS-stimulated mouse RAW264.7 cells at 20 uM after 24 hrs by Western blot analysis; type: functional; outline: as §3
RAW264.7 [16] = assay: Inhibition of JNK phosphorylation in LPS-stimulated mouse RAW264.7 cells at 5 to 20 uM after 30 mins by Western blot analysis; type: cell-based
Outline: (§4)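 RAW 264.7 cells were pretreated with test agent, then stimulated with LPS for 30 min. Phospho-ERK, phospho-JNK and phospho-p38 were assessed by Western blot: RIPA lysates, 30 µg protein, SDS-PAGE, PVDF, primary antibody overnight at 4 °C, HRP secondary and ECL detection.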

[17] = target: Mitogen-activated protein kinase 1 and 3 (ERK2 and ERK1) (Mus musculus) (UniProt P63085+Q63844); assay: Inhibition of Erk1/2 phosphorylation in LPS-stimulated mouse RAW264.7 cells at 5 to 20 uM after 30 mins by Western blot analysis; type: cell-based; outline: as §4
Mus musculus [18] = assay: Down regulation of COX-2 protein expression in carrageenan-stimulated ICR mouse at 8 mg/kg, ip measured after 5 hrs by Western blot analysis; type: functional; conditions: route intraperitoneal
Outline: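 Male ICR mice (18–25 g, n = 6 per group) received intraplantar carrageenan. Paw tissue was taken 5 h after carrageenan. Lysates were made in RIPA buffer and 30 µg protein run on SDS-PAGE/PVDF immunoblot with ECL detection. Band intensities were quantified relative to the carrageenan-alone group across three independent experiments.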

Mus musculus [19] = assay: Antiinflammatory activity in carrageenan-stimulated ICR mouse assessed as reduction in iNOS immunoreactive cells at 8 mg/kg, ip measured after 5 hrs; type: functional, organism-based; design: dose 8 mg/kg
RAW264.7 [20] = assay: Antiinflammatory activity in mouse RAW264.7 cells assessed as inhibition of LPS-induced PGE2 production administered 1 hr before LPS challenge measured after 24 hrs by ELISA
RAW264.7 [21] = assay: Cytotoxicity against mouse RAW264.7 cells after 24 hrs by MTT assay; type: cell-based; conditions: raw264.7, 24 h
Outline: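 RAW 264.7 cells (2 × 10⁵, DMEM + 10% FBS, grown 1 day to near confluence) exposed to test agent with 100 ng/mL LPS for 24 h. After two DPBS washes, 0.5 mg/mL MTT was added for 2 h at 37 °C. Formazan was dissolved in DMSO for 30 min and absorbance read at 570 nm.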

Mus musculus [22] = assay: Antioxidant activity in carrageenan-stimulated ICR mouse assessed as increase in SOD activity at 8 mg/kg, ip measured after 5 hrs; type: functional; conditions: route intraperitoneal; outline: as §1
Mus musculus [23] = assay: Antiinflammatory activity in ICR mouse assessed as inhibition of carrageenan-induced hind paw edema at 8 mg/kg, ip measured after 4 hrs; type: functional, organism-based; design: dose 8 mg/kg
Mus musculus [24] = assay: Antiinflammatory activity in ICR mouse assessed as inhibition of carrageenan-induced hind paw edema at 8 mg/kg, ip measured after 5 hrs; type: functional, organism-based; design: dose 8 mg/kg
Mus musculus [25] = assay: Antioxidant activity in carrageenan-stimulated ICR mouse assessed as increase in GPx activity at 8 mg/kg, ip measured after 5 hrs; type: functional; conditions: route intraperitoneal; outline: as §1

Mitogen-activated protein kinase 1 and 3 (ERK2 and ERK1) (Mus musculus), sequence (P63085 whole entry, looked up): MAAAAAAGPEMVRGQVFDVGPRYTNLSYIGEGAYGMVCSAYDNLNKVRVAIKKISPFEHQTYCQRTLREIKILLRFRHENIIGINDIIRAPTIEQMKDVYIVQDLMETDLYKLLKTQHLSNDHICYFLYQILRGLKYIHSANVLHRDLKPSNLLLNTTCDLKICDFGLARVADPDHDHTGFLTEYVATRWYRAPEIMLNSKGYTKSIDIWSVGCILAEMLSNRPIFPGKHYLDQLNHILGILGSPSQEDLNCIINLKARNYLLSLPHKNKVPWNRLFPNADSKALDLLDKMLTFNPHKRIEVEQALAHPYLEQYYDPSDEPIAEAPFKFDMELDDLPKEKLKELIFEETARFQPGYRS
Mitogen-activated protein kinase 1 and 3 (ERK2 and ERK1) (Mus musculus), sequence (Q63844 whole entry, looked up): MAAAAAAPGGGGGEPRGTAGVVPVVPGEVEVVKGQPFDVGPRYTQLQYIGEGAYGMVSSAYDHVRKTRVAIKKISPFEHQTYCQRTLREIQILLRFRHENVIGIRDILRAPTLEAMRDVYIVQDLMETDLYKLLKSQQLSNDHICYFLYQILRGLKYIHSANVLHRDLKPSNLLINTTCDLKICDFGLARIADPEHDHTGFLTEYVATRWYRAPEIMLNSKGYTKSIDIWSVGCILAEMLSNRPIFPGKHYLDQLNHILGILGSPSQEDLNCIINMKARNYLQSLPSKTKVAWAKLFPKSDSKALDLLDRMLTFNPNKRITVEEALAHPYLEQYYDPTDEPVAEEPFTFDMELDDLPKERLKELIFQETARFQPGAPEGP

## COc1cc(CCCc2c(OC)cc(O)c(OC)c2OC)ccc1O [VISCOLIN]
RAW264.7 [1]
  Activity: Active
RAW264.7 [2]
  Activity: Active
Mus musculus [3]
  Activity: Active
Mus musculus [4]
  Activity: 2.45 U/mg
RAW264.7 [5]
  Activity: Active
Mus musculus [6]
  Activity: Active
Mus musculus [7]
  Activity: Active
RAW264.7 [8]
  Activity: Active
Mus musculus [9]
  Activity: Active
RAW264.7 [10]
  Activity: 83.8%
Mus musculus [11]
  Activity: Active
Mus musculus [12]
  Activity: Active
RAW264.7 [13]
  Activity: Dose-dependent effect
  IC50: 17.3 µM
[14]
  IC50: 4.93 µg/mL (≈ 14.2 µM)
RAW264.7 [15]
  Activity: 70.6%
RAW264.7 [16]
  inhibition: inactive
[17]
  inhibition: Active
Mus musculus [18]
  Activity: 76.2%
Mus musculus [19]
  Activity: Active
RAW264.7 [20]
  IC50: 14.4 µM
RAW264.7 [21]
  Activity: Non-toxic
Mus musculus [22]
  Activity: 4.08 U/mg
Mus musculus [23]
  Activity: Active
Mus musculus [24]
  Activity: Active
Mus musculus [25]
  Activity: 11.54 U/mg
